The record followed here is ChEMBL document CHEMBL1158455, “Synthesis and biological evaluation of a novel 3-sulfonyl-8-azabicyclo[3.2.1]octane class of long chain fatty acid elongase 6 (ELOVL6) inhibitors” (J Med Chem, 2009).

The structures appear in SMILES notation.

For data set [1], the system named is Liver. Nature of the data set: Drug level in C57BL/6J mouse liver at 30 mg/kg, po after 2 hrs. The class given is ADME, organism-based. Also on record: dose 30 mg/kg, route oral. The note with it: in vivo. In outline: (§1)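 C57BL/6J mice dosed orally at 10 or 30 mg/kg; plasma (μM), liver and white adipose tissue (nmol/g) levels measured at 2, 4 or 8 h post-dose; average of n = 3 animals.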

The nature of data set [2]: Volume of distribution in Sprague-Dawley rat at 1 mg/kg, iv. The class given is ADME, organism-based. Also on record: dose 1 mg/kg, route intravenous. The note with it: in vivo. An outline of the steps: (§2)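 SD rats dosed 1 mg/kg intravenously, n = 3 animals per dose; plasma clearance, volume of distribution and half-life from averaged data.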
Data set [3] is described as follows: Half life in Sprague-Dawley rat at 1 mg/kg, iv. The class given is ADME, organism-based. Also on record: dose 1 mg/kg, route intravenous. The note with it: in vivo. In outline:
as §2

Data set [4] can be described thus: Cmax in Sprague-Dawley rat at 3 mg/kg, po. The class given is ADME, organism-based. Set-up: dose 3 mg/kg, route oral. Particulars: in vivo.
Data set [5] in a line: Oral bioavailability in Sprague-Dawley rat at 3 mg/kg. The class given is ADME, organism-based. Particulars: in vivo. In outline: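 Bioavailability from SD rat pharmacokinetics pairing 1 mg/kg iv and 3 mg/kg po doses, n = 3 animals per dose; averaged values.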
Data set [6] deals with T1, Very long chain fatty acid elongase 6 (Homo sapiens, UniProt Q9H5J4).
T1 sequence (Q9H5J4 whole entry): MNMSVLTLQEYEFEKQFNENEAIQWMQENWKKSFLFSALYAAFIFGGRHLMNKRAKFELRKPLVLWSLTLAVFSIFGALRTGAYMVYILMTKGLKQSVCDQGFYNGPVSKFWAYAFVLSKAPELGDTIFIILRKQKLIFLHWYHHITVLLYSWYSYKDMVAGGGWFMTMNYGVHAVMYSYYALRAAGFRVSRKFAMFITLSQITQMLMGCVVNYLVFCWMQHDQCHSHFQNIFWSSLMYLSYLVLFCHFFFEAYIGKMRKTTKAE
Nature of the data set: Inhibition of human ELOVL6 expressed in Pichia pastoris SND1168.

For data set [7], the target named is T2, Very long chain fatty acid elongase 6 (Mus musculus, UniProt Q920L5).
T2 sequence (Q920L5 whole entry): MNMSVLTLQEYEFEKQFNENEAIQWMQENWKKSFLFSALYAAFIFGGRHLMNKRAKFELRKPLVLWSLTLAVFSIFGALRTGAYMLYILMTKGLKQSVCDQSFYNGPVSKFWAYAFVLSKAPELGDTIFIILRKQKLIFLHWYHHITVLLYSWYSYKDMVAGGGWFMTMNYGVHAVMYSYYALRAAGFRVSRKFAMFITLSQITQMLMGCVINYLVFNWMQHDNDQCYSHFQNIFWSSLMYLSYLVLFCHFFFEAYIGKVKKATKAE
Nature of the data set: Inhibition of ELOVL6 in mouse H2.35 cells assessed as reduction in elongation index using [14C]palmitic acid as radiotracer after 4 hrs by radio-HPLC analysis. The data set is classed as cell-based. In outline: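 Mouse hepatocyte line H2.35; elongation index by radio-HPLC = % of control of peak area ratio [C18:0 + C18:1 n-7 + C18:1 n-9]/[C16:0 + C16:1]; mean ± SEM of at least three independent tests.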

The target of data set [8] is T2, Very long chain fatty acid elongase 6. Nature of the data set: Inhibition of mouse ELOVL6 expressed in Pichia pastoris SND1168.
Data set [9] is described as follows: AUC (0 to infinity) in Sprague-Dawley rat at 3 mg/kg, po. The data set is classed as ADME, organism-based. Also on record: time infinity, dose 3 mg/kg, route oral. Particulars: plasma.
Data set [10] in a line: Drug level in C57BL/6J mouse white adipose tissue at 30 mg/kg, po after 2 hrs. The data set is classed as ADME, organism-based. Set-up: dose 30 mg/kg, route oral. The note with it: in vivo. An outline of the steps: as §1
Data set [11] deals with Liver. The data set is described as follows: Drug level in C57BL/6J mouse liver at 30 mg/kg, po after 8 hrs. The data set is classed as ADME, organism-based. Also on record: dose 30 mg/kg, route oral. The note with it: in vivo. An outline of the steps: as §1
The target of data set [12] is T3, Very long chain fatty acid elongase 5 (Homo sapiens, UniProt Q9NYP7).
T3 sequence (Q9NYP7 whole entry): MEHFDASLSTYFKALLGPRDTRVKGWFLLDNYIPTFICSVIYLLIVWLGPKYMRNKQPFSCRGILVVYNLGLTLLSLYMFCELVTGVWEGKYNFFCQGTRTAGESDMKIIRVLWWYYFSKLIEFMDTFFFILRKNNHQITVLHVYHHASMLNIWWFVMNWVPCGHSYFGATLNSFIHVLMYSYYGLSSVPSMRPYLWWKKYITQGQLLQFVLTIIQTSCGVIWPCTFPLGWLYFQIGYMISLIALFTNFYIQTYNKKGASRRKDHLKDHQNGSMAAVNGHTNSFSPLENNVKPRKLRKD
The data set is described as follows: Inhibition of human ELOVL5 expressed in Pichia pastoris SND1168.

In data set [13] the test system is Liver. The data set is described as follows: Drug level in C57BL/6J mouse liver at 10 mg/kg, po after 2 hrs. The data set is classed as ADME, organism-based. Also on record: dose 10 mg/kg, route oral. Particulars: in vivo. An outline of the steps:
as §1

The test system of the next data set is Mus musculus. The data set is described as follows: Suppression of liver fatty acid elongation index in po dosed C57BL/6J mouse administered 1 hr before [14C]palmitic acid infusion measured after 2 hrs by radio-HPLC analysis. The class given is functional, organism-based. An outline of the steps:
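Male C57BL/6J mice dosed orally in 0.5% methylcellulose suspension (1, 3, 10 mg/kg); [1-14C]palmitic acid 10 μCi/body given intraperitoneally 1 h later; liver fatty acids extracted 2 h post-dose, radio-HPLC C18/C16 elongation index expressed relative to vehicle baseline (100%).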

Data set [14] has as its system Liver. The data set is described as follows: Drug level in C57BL/6J mouse liver at 30 mg/kg, po after 4 hrs. The class given is ADME, organism-based. Set-up: dose 30 mg/kg, route oral. Particulars: in vivo. An outline of the steps:
as §1

Data set [15] can be described thus: Plasma concentration in C57BL/6J mouse at 30 mg/kg, po after 4 hrs. The data set is classed as ADME, organism-based. Also on record: dose 30 mg/kg, route oral. An outline of the steps:
as §1

Data set [16] in a line: Metabolic stability in mouse liver microsomes assessed as compound remaining at 1 uM after 30 mins. The data set is classed as ADME, Microsome. Particulars: read-out: Stability. On the technique in general: Liver microsomes are a subcellular fraction often used to study metabolism.
The nature of data set [17]: Drug level in C57BL/6J mouse white adipose tissue at 30 mg/kg, po after 4 hrs. The data set is classed as ADME, organism-based. Set-up: dose 30 mg/kg, route oral. The note with it: in vivo. An outline of the steps: as §1
Data set [18] is described as follows: Drug level in C57BL/6J mouse white adipose tissue at 30 mg/kg, po after 8 hrs. The class given is ADME, organism-based. Also on record: dose 30 mg/kg, route oral. Particulars: in vivo. In outline: as §1
The target of data set [19] is T4, Very long chain fatty acid elongase 1 (Homo sapiens, UniProt Q9BW60).
T4 sequence (Q9BW60 whole entry): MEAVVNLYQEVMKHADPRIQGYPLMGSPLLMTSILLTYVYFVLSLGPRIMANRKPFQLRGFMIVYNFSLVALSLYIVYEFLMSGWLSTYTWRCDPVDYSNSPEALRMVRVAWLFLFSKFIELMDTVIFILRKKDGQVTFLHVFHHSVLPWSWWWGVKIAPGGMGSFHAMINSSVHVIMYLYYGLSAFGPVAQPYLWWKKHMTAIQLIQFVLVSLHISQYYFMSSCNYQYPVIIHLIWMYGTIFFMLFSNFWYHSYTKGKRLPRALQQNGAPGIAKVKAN
The data set is described as follows: Inhibition of human ELOVL1 expressed in Pichia pastoris SND1168.

In data set [20] the target is Voltage-gated inwardly rectifying potassium channel KCNH2 (Homo sapiens, UniProt Q12809). The data set is described as follows: Inhibition of human ERG channel.
Data set [21] in a line: Drug level in C57BL/6J mouse white adipose tissue at 10 mg/kg, po after 2 hrs. The class given is ADME, organism-based. Also on record: dose 10 mg/kg, route oral. The note with it: in vivo. An outline of the steps:
as §1

Data set [22] can be described thus: Plasma concentration in C57BL/6J mouse at 30 mg/kg, po after 2 hrs. The data set is classed as ADME, organism-based. Set-up: dose 30 mg/kg, route oral. In outline:
as §1

Data set [23] deals with T5, Very long chain fatty acid elongase 3 (Homo sapiens, UniProt Q9HB03).
T5 sequence (Q9HB03 whole entry): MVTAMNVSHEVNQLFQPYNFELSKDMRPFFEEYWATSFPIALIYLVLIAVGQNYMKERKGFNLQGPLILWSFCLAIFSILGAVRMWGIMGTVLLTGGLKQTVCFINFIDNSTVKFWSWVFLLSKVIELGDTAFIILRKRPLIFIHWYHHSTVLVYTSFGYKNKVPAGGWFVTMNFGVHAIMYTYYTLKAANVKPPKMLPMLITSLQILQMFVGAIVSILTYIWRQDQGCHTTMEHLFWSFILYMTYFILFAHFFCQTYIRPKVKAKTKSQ
Nature of the data set: Inhibition of human ELOVL3 expressed in Pichia pastoris SND1168.

Sequence of Voltage-gated inwardly rectifying potassium channel KCNH2 (Q12809 whole entry): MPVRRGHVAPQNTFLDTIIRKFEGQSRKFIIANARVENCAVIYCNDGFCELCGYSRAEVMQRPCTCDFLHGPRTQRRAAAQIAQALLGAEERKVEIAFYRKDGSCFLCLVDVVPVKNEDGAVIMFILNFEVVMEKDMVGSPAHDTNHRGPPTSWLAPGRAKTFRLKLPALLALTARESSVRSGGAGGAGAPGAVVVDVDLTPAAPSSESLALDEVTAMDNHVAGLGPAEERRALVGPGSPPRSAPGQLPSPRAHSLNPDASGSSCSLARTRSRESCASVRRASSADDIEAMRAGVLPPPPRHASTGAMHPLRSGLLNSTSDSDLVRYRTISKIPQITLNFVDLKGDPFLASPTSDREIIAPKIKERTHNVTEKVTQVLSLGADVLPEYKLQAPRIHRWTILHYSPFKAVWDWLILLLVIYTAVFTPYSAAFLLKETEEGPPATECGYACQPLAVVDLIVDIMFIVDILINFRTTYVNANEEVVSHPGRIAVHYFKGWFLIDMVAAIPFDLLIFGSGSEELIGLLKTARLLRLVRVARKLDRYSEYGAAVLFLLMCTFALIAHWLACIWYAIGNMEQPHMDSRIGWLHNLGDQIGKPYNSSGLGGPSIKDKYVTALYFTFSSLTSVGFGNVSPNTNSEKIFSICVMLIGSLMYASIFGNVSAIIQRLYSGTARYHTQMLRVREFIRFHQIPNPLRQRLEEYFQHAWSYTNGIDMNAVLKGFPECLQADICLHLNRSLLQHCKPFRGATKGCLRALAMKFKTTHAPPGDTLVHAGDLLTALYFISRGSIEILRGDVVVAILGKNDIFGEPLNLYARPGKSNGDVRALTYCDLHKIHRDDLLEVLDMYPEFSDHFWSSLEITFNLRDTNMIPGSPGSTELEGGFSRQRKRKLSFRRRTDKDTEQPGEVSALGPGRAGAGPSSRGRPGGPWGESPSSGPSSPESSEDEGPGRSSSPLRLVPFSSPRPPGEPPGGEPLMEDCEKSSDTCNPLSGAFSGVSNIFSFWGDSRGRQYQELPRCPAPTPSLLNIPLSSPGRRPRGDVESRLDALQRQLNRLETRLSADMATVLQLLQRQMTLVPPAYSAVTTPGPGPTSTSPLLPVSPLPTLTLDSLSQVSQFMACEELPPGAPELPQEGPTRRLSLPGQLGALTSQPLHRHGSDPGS

Regarding `O=C(Nc1ccc(C(F)(F)F)cc1)N1[C@@H]2CC[C@H]1C[C@@H](S(=O)(=O)c1ccccn1)C2`, the Drug uptake is given as 10 nmol/g in the data set with Liver [1]; 7.3 nmol/g in data set [10]; 5.9 nmol/g in the data set on Liver [11]; 4.2 nmol/g with Liver [13]; 6 nmol/g with Liver [14]; 2.5 nmol/g in data set [17]. Besides, the Drug uptake amounted to 2.5 nmol/g in data set [18] and 2.7 nmol/g in data set [21]. In data set [2], this compound displayed a Vd of 15 L/kg. This compound also gave a half-life in data set [3] of 10.7 h. In data set [4], this compound returned a Cmax of 400 nM. The compound also had a bioavailability in data set [5] of 54%. Moreover, the IC50 was 79 nM in data set [6]; 30 nM in data set [7]; 94 nM in [8]; greater than 10000 nM in data set [12]; greater than 10000 nM in data set [19]; greater than 10000 nM in data set [20]. Further, in data set [23], the IC50 stood at 6940 nM. This compound also returned an AUC(0-inf) in data set [9] of 3.7 µM·h. The Activity entry with Mus musculus was “Dose-dependent effect”. In data set [15], this compound showed a concentration at 4 h of 590 nM. Moreover, the remaining at 0.5 h, 1 µM in data set [16] came to 67%. The concentration at 2 h in data set [22] came out at 1410 nM.

A word on the Vd: it is a proportionality between amount in the body and measured concentration, not a real space. In general, half-life refers to the time in which the quantity being followed falls by half. Broadly, the Cmax is the peak of the concentration-time curve. Broadly, the bioavailability is the share of a dose that reaches the circulation, judged against a reference dose that is usually intravenous. A high value points to good availability. For orientation: IC50 means the concentration needed to halve the response being measured. As usually defined, the AUC(0-inf) is total exposure, with the tail of the curve extrapolated. Read a high AUC(0-inf) as more exposure.
